2 molecules from ChEMBL document CHEMBL1124475, “The thieno[3,2-c]pyridine and furo[3,2-c]pyridine rings: new pharmacophores with potential antipsychotic activity” (J Med Chem, 1989) can be followed below.

For assay [1], the system named is Rattus norvegicus. Nature of the assay: Induction of catalepsy in rats when administered perorally and maximum dose examined was 4 times the ED50 value established in CAR; Inactive. Format: functional, organism-based.
In assay [2] the test system is Rattus norvegicus. As to the kind of experiment: Spontaneous discharge activity of individual dopaminergic neurons in the ventral tegmentum neurons (A10 DA cells) when administered intravenously at a dose of 0.1-6.3 mg/kg in anesthetized male Sprague-Dawley rats; No effect at a dose of 0.1-6.3 m g/kg. Format: functional, organism-based. The conditions noted are these: A10DA.

The test system of assay [3] is Rattus norvegicus. Nature of the assay: Spontaneous discharge activity of individual dopaminergic neurons in substantia nigra (A9DA cells) when administered subcutaneously at dose of 5.0 mg/kg/day in anesthetized male Sprague-Dawley rats; small increase in the number of DA cells per track. Format: functional, organism-based.
Assay [4] has as its target T1, Adrenergic receptor alpha-1 (Rattus norvegicus, UniProt P15823+P23944+P43140).
T1 sequence (P15823 whole entry): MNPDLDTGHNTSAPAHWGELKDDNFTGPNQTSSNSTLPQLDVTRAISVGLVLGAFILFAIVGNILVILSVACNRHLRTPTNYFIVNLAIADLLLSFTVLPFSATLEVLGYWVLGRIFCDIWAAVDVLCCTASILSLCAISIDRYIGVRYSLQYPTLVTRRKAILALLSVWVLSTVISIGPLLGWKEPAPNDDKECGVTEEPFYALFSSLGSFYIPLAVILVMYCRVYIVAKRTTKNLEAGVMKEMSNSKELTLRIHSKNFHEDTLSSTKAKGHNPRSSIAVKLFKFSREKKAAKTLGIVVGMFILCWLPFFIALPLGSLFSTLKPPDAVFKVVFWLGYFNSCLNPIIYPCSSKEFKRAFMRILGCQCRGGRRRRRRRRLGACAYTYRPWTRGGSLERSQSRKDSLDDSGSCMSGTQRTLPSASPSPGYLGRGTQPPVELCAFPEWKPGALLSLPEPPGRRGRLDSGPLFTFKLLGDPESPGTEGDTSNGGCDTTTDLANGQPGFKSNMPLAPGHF
T1 sequence (P23944 whole entry): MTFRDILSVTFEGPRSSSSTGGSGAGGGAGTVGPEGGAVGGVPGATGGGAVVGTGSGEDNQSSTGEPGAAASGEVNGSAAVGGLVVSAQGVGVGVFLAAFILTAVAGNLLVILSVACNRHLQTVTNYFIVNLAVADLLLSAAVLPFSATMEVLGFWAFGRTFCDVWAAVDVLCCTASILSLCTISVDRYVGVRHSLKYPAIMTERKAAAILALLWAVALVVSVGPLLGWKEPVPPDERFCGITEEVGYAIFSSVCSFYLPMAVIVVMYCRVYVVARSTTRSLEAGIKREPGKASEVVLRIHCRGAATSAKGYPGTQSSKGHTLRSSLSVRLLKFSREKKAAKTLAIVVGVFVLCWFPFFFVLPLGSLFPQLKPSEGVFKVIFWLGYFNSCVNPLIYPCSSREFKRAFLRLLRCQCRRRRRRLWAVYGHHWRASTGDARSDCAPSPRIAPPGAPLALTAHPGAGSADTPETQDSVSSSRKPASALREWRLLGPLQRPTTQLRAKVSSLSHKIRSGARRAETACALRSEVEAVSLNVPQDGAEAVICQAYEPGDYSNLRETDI
T1 sequence (P43140 whole entry): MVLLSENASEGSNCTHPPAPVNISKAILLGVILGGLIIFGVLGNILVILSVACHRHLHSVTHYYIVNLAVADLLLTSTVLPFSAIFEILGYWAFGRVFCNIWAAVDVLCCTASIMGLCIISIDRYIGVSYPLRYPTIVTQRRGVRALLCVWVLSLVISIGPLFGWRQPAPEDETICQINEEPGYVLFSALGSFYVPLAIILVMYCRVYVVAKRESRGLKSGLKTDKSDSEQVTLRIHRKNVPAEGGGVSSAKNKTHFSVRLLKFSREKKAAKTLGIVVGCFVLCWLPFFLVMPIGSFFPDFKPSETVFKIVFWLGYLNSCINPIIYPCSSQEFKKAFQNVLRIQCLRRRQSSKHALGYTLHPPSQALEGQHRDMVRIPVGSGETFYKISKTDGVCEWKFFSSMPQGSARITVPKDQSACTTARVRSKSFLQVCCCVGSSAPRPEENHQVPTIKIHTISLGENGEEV
As to the kind of experiment: Ability to bind at alpha-1 adrenergic receptor by displacing [3H]WB-4101. The format is protein assay. The method, boiled down: (§1)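 Rat receptor radioligand displacement, five test-ligand concentrations used to calculate IC50, each assay in duplicate. Some compounds determined four times (in duplicate), with mean IC50 reported.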

For assay [5], the system named is Rattus norvegicus. As to the kind of experiment: Blockade of Sidman-avoidance activity in rats when administered perorally. Format: functional. The method, boiled down: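 Rats trained in once-daily Sidman sessions until stable; non-learners after 3 days replaced. Twelve rats dosed 30 min before session. Each rat compared with mean of its previous three drug-free days by paired t test. Testing continued to minimally effective dose; maximum usually 100 mg/kg. MED is mean over 12 animals.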

Assay [6] deals with Serotonin 2 (5-HT2) receptor (Rattus norvegicus, UniProt P30994+P08909+P14842). Nature of the assay: Ability to bind at serotonin 5-hydroxytryptamine 2 receptors of rat cortex by displacing [3H]spiperone.
In the next assay the target is D(2) dopamine receptor (Rattus norvegicus, UniProt P61169). Nature of the assay: Ability to bind at Dopamine receptor D2 of rat corpus striatum by displacing [3H]spiperone. The method, boiled down:
as §1

The subject of assay [7] is Rattus norvegicus. As to the kind of experiment: Spontaneous discharge activity of individual dopaminergic neurons in the ventral tegmentum neurons (A10 DA cells) when administered subcutaneously at a dose of 5.0 mg/kg/day in anesthetized male Sprague-Dawley rats; No effect at a dose of 0.1-6.3 mg/kg. The format is functional, organism-based. The conditions noted are these: A10DA.

Assay [8] deals with Rattus norvegicus. As to the kind of experiment: Conditioned avoidance response (CAR) when administered perorally. Format: functional. The note with it: po.
For assay [9], the system named is Rattus norvegicus. As to the kind of experiment: Spontaneous discharge activity of individual dopaminergic neurons in the substantia nigra (A9 DA cells) when administered intravenously at a dose of 0.1-6.3 mg/kg in anesthetized male Sprague-Dawley rats; No effect at a dose of 0.1-6.3 mg/kg. The note with it: A9DA. Format: functional, organism-based.
For assay [10], the target named is Serotonin 1 (5-HT1) receptor (Rattus norvegicus, UniProt P28564+P30940+P19327+P28565). As to the kind of experiment: Ability to bind at 5-hydroxytryptamine 1 receptor of rat hippocampus by displacing [3H]5-HT. The format is tissue-based. The method, boiled down: as §1
Assay [11] deals with Rattus norvegicus. As to the kind of experiment: Blockade of apomorphine-induced stereotypy in rats when administered perorally. The format is functional. The note with it: po.
Assay [12] deals with Rattus norvegicus. Nature of the assay: Spontaneous discharge activity of individual noradrenergic neurons in the locus coeruleus (LC) when administered intravenously in anesthetized male Sprague-Dawley rats; (excitatory). Format: functional. The conditions noted are these: iv.
Assay [13] concerns Rattus norvegicus. Nature of the assay: Spontaneous discharge activity of individual serotonergic neurons in the dorsal raphe (DR) nucleus when administered intravenously in anesthetized male Sprague-Dawley rats; (Inhibitory). The note with it: iv. The format is functional.
Assay [14] concerns Rattus norvegicus. As to the kind of experiment: Reversal of trifluoperazine-induced catalepsy in rats when administered perorally. The format is functional. The note with it: po.
In assay [15] the test system is Rattus norvegicus. As to the kind of experiment: Spontaneous discharge activity of individual serotonergic neurons in the dorsal raphe (DR) nucleus when administered intravenously in anesthetized male Sprague-Dawley rats; (inhibitory). The conditions noted are these: iv. The format is functional.
The test system of assay [16] is Rattus norvegicus. As to the kind of experiment: Spontaneous discharge activity of individual dopaminergic neurons in the ventral tegmentum neurons (A10 DA cells) when administered intravenously at a dose of 0.1-6.3 mg/kg in anesthetized male Sprague-Dawley rats; (excitatory). The format is functional. The note with it: A10DA, iv.
Another assay deals with Mus musculus. Nature of the assay: Blockade of apomorphine-induced climbing in mice when administered perorally. Format: functional. The method, boiled down: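 Male mice habituated 30 min in individual cages, then dosed orally (distilled H2O or 0.5% Methocel suspension, 10 mL/kg) or vehicle. Apomorphine 1.5 mg/kg sc given 30 min later. Climbing scored at 10, 20, 30 min post-apomorphine. At least five animals per dose, maximum 100 mg/kg.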

Assay [17] deals with Rattus norvegicus. Nature of the assay: spontaneous discharge activity of individual noradrenergic neurons in the locus coeruleus (LC) when administered intravenously in anesthetized male Sprague-Dawley rats; (excitatory). The conditions noted are these: iv. The format is functional.
The subject of assay [18] is Rattus norvegicus. As to the kind of experiment: Spontaneous discharge activity of individual dopaminergic neurons in the substantia nigra (A9 DA cells) when administered intravenously at a dose of 0.1-6.3 mg/kg in anesthetized male Sprague-Dawley rats; (excitatory). Format: functional. The conditions noted are these: A9DA, iv.

The source made the active and inactive calls. No cut-off for these calls is given here.

Sequence of D(2) dopamine receptor (P61169 whole entry): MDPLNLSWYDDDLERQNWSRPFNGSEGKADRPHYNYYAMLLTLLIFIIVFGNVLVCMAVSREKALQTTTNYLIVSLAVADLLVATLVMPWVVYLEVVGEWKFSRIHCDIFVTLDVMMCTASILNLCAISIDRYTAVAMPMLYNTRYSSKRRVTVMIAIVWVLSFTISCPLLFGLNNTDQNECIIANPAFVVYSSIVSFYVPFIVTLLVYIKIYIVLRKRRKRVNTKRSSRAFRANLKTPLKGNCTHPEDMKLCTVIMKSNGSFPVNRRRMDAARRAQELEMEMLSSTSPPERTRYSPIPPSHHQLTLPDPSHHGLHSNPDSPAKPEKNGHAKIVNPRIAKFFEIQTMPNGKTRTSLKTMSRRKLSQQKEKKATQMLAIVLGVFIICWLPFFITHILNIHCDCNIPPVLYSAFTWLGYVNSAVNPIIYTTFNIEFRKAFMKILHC

The term ED50 denotes the dose that gives a 50% effect, or the effect in half of the subjects. The IC50 is the concentration needed to halve the response being measured. Higher therefore signals weaker potency. In the case of `O=C1COCC(=O)N1CCCCN1CCN(c2nccc3occc23)CC1`, the ED50 entry in the assay on Rattus norvegicus [1] is “inactive”. Further, the ED25 result in the assay on Rattus norvegicus [2], in the assay on Rattus norvegicus [3], in the assay on Rattus norvegicus [7] and in the assay with Rattus norvegicus [9] was “inactive” each time. The IC50 was 0.0409 µM in [4], 0.0552 µM in [6], over 1 µM on D(2) dopamine receptor and 0.0335 µM in assay [10]. Also, the MED with Rattus norvegicus [5] (po) was found to be 25 mg/kg. Moreover, the 50% effective dose (ED50) with Rattus norvegicus [8] came out at 11.2 mg/kg; with Rattus norvegicus [11], 34 mg/kg; in the assay with Rattus norvegicus [13], 0.01 mg/kg; in the assay on Rattus norvegicus [14] it was 2.2 mg/kg. Moreover, in the assay on Rattus norvegicus [12], the ED25 was 0.017 mg/kg.
For `CC1(C)CC(=O)N(CCCCN2CCN(c3nccc4sccc34)CC2)C(=O)C1.Cl`, the values for the ED50 in the assay with Rattus norvegicus [15], with Rattus norvegicus [8] and in the assay with Rattus norvegicus [11] were 0.042 mg/kg, 6 mg/kg and 39.7 mg/kg, respectively. In addition, the ED50 entry in the assay with Rattus norvegicus [1] was “inactive”. The IC50 was 0.0188 µM in [4], 0.003 µM in assay [6], 0.115 µM at D(2) dopamine receptor and 0.0057 µM in assay [10]. The ED25 came to 0.05 mg/kg in the assay with Rattus norvegicus [16], 0.06 mg/kg in the assay on Rattus norvegicus [17] and 0.086 mg/kg in the assay with Rattus norvegicus [18]. The MED50 came to 10 mg/kg with Mus musculus and 50 mg/kg with Rattus norvegicus [5].
